Published values pooled from the literature.
Each line is one published result; the experiments were not run side by side.
MDH2: Malate dehydrogenase, mitochondrial (MDH2, Sus scrofa, UniProt P00346)

Compound	target	assay	conditions	endpoint	result
CC(C)(C)n1nc(-c2cnc3cc(OC4CC4)ccc3c2)c(C(N)=O)c1N	Calcium/calmodulin-dependent protein kinase kinase 2 (CAMKK2, Homo sapiens, UniProt Q96RR4)	cell-free assay	–	IC50	> 10 µM
CCCN1CCN(c2ccc(-c3cncc(Cl)c3N3CCC4(CCNC4=O)CC3)cc2)CC1	Serine/threonine-protein kinase D2 (PRKD2, Homo sapiens, UniProt Q9BZL6)	cell-free assay	lysate	Kd	20 µM
CO[C@@H]1O[C@@H](C)[C@@H](O)[C@@H](O)[C@@H]1O	fleA (Aspergillus fumigatus, UniProt Q4WW81)	binding, ITC	–	Kd	76.4 µM
CC(=O)N[C@@H](CCCNC(=N)N)C(=O)NCCOCCOCC(=O)N[C@H](CC(=O)O)C(=O)N1CCC[C@H]1B(O)O	Dipeptidyl peptidase 4 (DPP4, Homo sapiens, UniProt P27487)	enzyme activity, inhibitor, fluorescence	–	Ki	7.13 µM
O=C(/C=C/c1ccc(-n2ccnc2)cc1)N1CCN(C(=O)c2ccco2)CC1	Protein ENL, YEATS (MLLT1, Homo sapiens, UniProt Q03111)	binding, BLI	–	Kd	14 µM
Cc1cc2nc3c(=O)[nH]c(=O)nc-3n(C[C@H](O)[C@H](O)[C@H](O)COP(=O)(O)OP(=O)(O)OC[C@H]3O[C@@H](n4cnc5c(N)ncnc54)[C@H](O)[C@@H]3O)c2cc1C	Protein argonaute-2 (AGO2, Homo sapiens, UniProt Q9UKV8)	binding	lysate	Kd	0.021 µM
CC(C)C[C@H](NC(=O)[C@@H](N)CCCNC(=N)N)C(=O)N[C@@H](Cc1ccc(O)cc1)C(=O)N[C@@H](Cc1ccc(O)cc1)C(=O)N[C@@H](Cc1ccccc1)C(=O)N[C@@H](Cc1c[nH]c2ccccc12)C(=O)N[C@@H](CC(=O)O)C(=O)O	DNA dC->dU-editing enzyme APOBEC-3G (APOBEC3G, Homo sapiens, UniProt Q9HC16)	enzyme activity, inhibitor	–	Ki	~0.65 µM
Cc1cnc(-c2ccc(-c3ccc(NC(=O)Nc4c(F)cc(F)cc4F)cc3F)c3c2C(=O)NC3)[nH]1	NT-3 growth factor receptor (NTRK3, Homo sapiens, UniProt Q16288)	binding, competition with immobilised ligand	–	Kd	0.0009 µM
O=C(Nc1ccc(Sc2nc3ccccc3s2)c(Cl)c1)c1cccc(Br)c1O	MDH2	enzyme activity, inhibitor	–	IC50	> 62.5 µM
CNC(=O)c1cc2c(Oc3ccc(NC(=O)C4(C(=O)Nc5ccc(F)cc5)CC4)cc3)ccnc2cc1OC	Tyrosine-protein kinase Mer (MERTK, Homo sapiens, UniProt Q12866)	enzyme activity, inhibitor, radiometric	–	IC50	0.0009 µM
COc1ccc(S(=O)(=O)Nc2ccc3oc(-c4ccc(NS(=O)(=O)c5cc(Br)ccc5OC)cc4)nc3c2)cc1	MDH2	enzyme activity, inhibitor	–	IC50	> 62.5 µM
CC(=O)N[C@@H](Cc1ccccc1)C(=O)N1CCC[C@H]1C(=O)N1CCC[C@H]1C(=O)N1CCC[C@H]1C(=O)N1CCC[C@H]1C(=O)O	Protein enabled homolog (ENAH, UniProt Q8N8S7)	binding, fluorescence	–	Kd	500 µM
O=C(Nc1ccc(Sc2nc3ccccc3s2)cc1)c1cccc(Br)c1O	MDH2	enzyme activity, inhibitor	–	IC50	> 62.5 µM
[O-][n+]1cccc(CCOc2ccc(Cl)c3ccccc23)c1	G-protein coupled receptor 84 (Gpr84, Mus musculus, UniProt Q8CIM5)	cAMP, agonist	–	EC50	0.011 µM
